# Measured values from different studies.
# Lines come from different studies, so protocols differ.
# Effect on: cell growth or viability
Compound,cell line,test,conditions,IC50 [µM]
CCCCC(C(=O)COc1c(F)c(F)cc(F)c1F)n1cc([C@@](C)(NCc2ccc3ncccc3c2)C2CC2)nn1 (stereo partly shown),BESM,,72 h,> 10
CC(=O)O[C@H]1C(=O)[C@@]2(C)[C@H]([C@H](OC(=O)c3ccccc3)[C@]3(O)C[C@H](OC(=O)[C@H](O)[C@@H](NC(=O)c4ccccc4)c4ccccc4)C(C)=C1C3(C)C)[C@]1(OC(C)=O)CO[C@@H]1C[C@@H]2O,COR-L23,SRB,,0.0021
O=C(Nc1cccc(F)c1)Nc1cccc(C(=O)Nc2ccc3[nH]ncc3c2)c1,KM12,ATP luminescence,72 h,41.5
COc1cc(N2CCC(N3CCN(C)CC3)CC2)ccc1Nc1ncc(Cl)c(Nc2ccccc2S(=O)(=O)C(C)C)n1,Rh41,,72 h,0.07
O=C(Nc1cccc(C(=O)Nc2ccc3[nH]ncc3c2)c1)Nc1ccccc1C(F)(F)F,KM12,ATP luminescence,72 h,43.7
CCCCC(C(=O)COc1c(F)c(F)cc(F)c1F)n1cc([C@@](C)(NCc2ccc3ncccc3c2)C(C)C)nn1 (stereo partly shown),BESM,,72 h,> 10
C[C@H]1O[C@@H](n2cc(F)c(=O)[nH]c2=O)[C@H](O)[C@@H]1O,Hep3B,CCK-8,48 h,13.2
COc1cc(Nc2nccc(-c3cnn4nc(OC)ccc34)n2)cc(C(F)(F)F)c1,CAKI-2,ATP luminescence,,0.2
O=C(Nc1ccc(C(F)(F)F)cc1)Nc1cccc(C(=O)Nc2ccc3[nH]nc(-c4ccccc4)c3c2)c1,KM12,ATP luminescence,72 h,> 50
CN1CCN(Cc2ccc(Nc3ncc(Cl)c(Nc4ccccc4S(=O)(=O)N(C)C)n3)cc2)CC1,PSN1,,,0.006
O=C1Nc2ccc(F)cc2/C1=N/NC(=O)c1cc2ccccc2[nH]1,ZR75,,,> 30
O=C(Nc1ccc2[nH]ncc2c1)c1cccc(NC(=S)Nc2cc(C(F)(F)F)cc(C(F)(F)F)c2)c1,KM12,ATP luminescence,72 h,19.6
CN1C(=O)/C(=N\NC(=O)c2cc3ccccc3[nH]2)c2cc(F)ccc21,ZR75,,,4.31
CC(C)C[C@H](NC(=O)[C@H](Cc1ccccc1)NC(=O)c1cnccn1)B(O)O,CAKI-2,ATP luminescence,,0.024
O=C1NCCc2[nH]c(-c3ccncc3)cc21,SR,,,0.286
O=C(Nc1ccc(Cl)cc1)Nc1cccc(C(=O)Nc2ccc3[nH]ncc3c2)c1,KM12,ATP luminescence,72 h,> 50
COc1ccc2c(c1)/C(=N/NC(=O)c1cc3ccccc3[nH]1)C(=O)N2C,ZR75,,,1.48
O=C(Nc1cccc(C(=O)Nc2ccc3[nH]ncc3c2)c1)Nc1ccccc1F,KM12,ATP luminescence,72 h,48.3
CN1C(=O)/C(=N\NC(=O)c2cc3ccccc3[nH]2)c2cc(Br)ccc21,ZR75,,,1.01
O=C(Nc1cccc(Cl)c1)Nc1cccc(C(=O)Nc2ccc3[nH]ncc3c2)c1,KM12,ATP luminescence,72 h,> 50
CCCCC(C(=O)COc1c(F)c(F)cc(F)c1F)n1cc([C@@](C)(NCc2ccc3ncccc3c2)C2CCC2)nn1 (stereo partly shown),BESM,,72 h,> 10
COc1cc2c(Oc3ccc(NC(=O)C4(C(=O)Nc5ccc(F)cc5)CC4)cc3F)ccnc2cc1OCCCN1CCOCC1,Rh41,,72 h,0.59
COc1cc(C2Oc3cc([C@H]4Oc5cc(O)cc(O)c5C(=O)[C@@H]4O)ccc3OC2CO)ccc1O (stereo partly shown),Hep3B,CCK-8,72 h,7.21
COC(=O)/C=C/C=C/c1ccc2c(c1)OCO2,COR-L23,SRB,,95.6
CN1C(=O)/C(=N\NC(=O)c2cc3ccccc3[nH]2)c2cc(Cl)ccc21,ZR75,,,0.84
[Fe+2].c1cc[cH-]c1.c1cc[cH-]c1,BL2,MTT,48 h,> 100
Cc1[nH]c(/C=C2\C(=O)Nc3ccc(S(=O)(=O)N(C)c4cccc(Cl)c4)cc32)c(C)c1C(=O)N1CCN(C)CC1,Rh41,,72 h,1.84
CC(=O)Oc1ccc2c(c1)C(C)=CC(C)(C)N2Cc1ccccc1,Hep3B,MTT,72 h,8
O=C(N/N=C1\C(=O)N(c2ccccc2)c2ccccc21)c1cc2ccccc2[nH]1,ZR75,,,1.32
O=C(Nc1ccc2[nH]ncc2c1)c1cccc(NC(=S)Nc2ccc(C(F)(F)F)cc2)c1,KM12,ATP luminescence,72 h,23.1
C[C@H]1[C@@H](O)O[C@@H]2O[C@@]3(C)CC[C@H]4[C@H](C)CC[C@@H]1[C@@]24OO3,Hep3B,CCK-8,48 h,> 50
